Data set [1] can be described thus: Antiproliferative activity against BAEC. It counts as functional, cell-based. The settings on record: Bos taurus.
The next data set concerns HUVEC. The experiment in a line: Antiproliferative activity against HUVEC after 72 hrs by MTT assay. It counts as cell-based. The settings on record: Homo sapiens. An outline of the steps:
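HUVEC (passage 3-5) grown in endothelial growth medium at 37 C; 2000 cells/well seeded in triplicate. After attachment, fresh medium with compound for 72 h. MTT 0.25 mg/mL added for 2 h at 37 C, formazan dissolved in isopropanol, absorbance read at 570 nm. Value is concentration giving 50% growth inhibition.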

The target of data set [2] is Methionine aminopeptidase 2 (Homo sapiens) (UniProt P50579). The experiment in a line: Inhibition of MetAP2 assessed as remaining enzyme activity at 200 nM after 8 hrs relative to untreated control. An outline of the steps:
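MetAP2 at 20 nM final was incubated with compound at 200 nM final in 1% glycerol, 20 mM HEPES, 100 mM KCl, 0.1 mM CoSO4. Triplicate samples were taken at 1, 2, 4 and 8 h, and residual activity was read with Met-AMC substrate. Result is percent activity remaining at 8 h.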

Data set [3] deals with Rattus norvegicus. The experiment in a line: CNS toxicity in rat assessed as incidence of seizures at 60 mg/kg, iv qd for 14 days. The settings on record: in vivo, 336 h.
Data set [4] concerns Rattus norvegicus. The experiment in a line: CNS toxicity in rat assessed as incidence of seizures at 6 mg/kg, iv qd for 14 days. The settings on record: in vivo, 336 h.

Methionine aminopeptidase 2 (Homo sapiens), sequence (P50579 2-478 limits assumed): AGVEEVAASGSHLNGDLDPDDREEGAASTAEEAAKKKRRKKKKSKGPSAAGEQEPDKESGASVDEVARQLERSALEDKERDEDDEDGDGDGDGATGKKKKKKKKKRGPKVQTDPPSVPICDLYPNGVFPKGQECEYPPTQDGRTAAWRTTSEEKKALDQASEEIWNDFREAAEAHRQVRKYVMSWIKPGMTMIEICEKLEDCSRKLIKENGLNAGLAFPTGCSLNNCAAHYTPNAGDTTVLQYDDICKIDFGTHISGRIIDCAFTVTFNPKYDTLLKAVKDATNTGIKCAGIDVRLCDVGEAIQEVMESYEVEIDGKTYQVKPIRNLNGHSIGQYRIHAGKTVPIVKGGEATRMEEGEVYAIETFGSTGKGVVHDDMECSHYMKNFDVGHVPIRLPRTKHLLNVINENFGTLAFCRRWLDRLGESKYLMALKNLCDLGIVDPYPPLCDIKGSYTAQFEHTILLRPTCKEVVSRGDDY

For the compound `COC(=O)[C@@H](NC(=O)O[C@@H]1CC[C@]2(CO2)[C@H]([C@@]2(C)O[C@@H]2CC=C(C)C)[C@@H]1OC)C(C)C`, the results for the IC50 (in data set [1]; in the data set on HUVEC) were 17 pM and 18 pM, respectively.

Turning to `CO[C@H]1[C@@H]([C@@]2(C)O[C@@H]2CC=C(C)C)[C@]2(CC[C@H]1OC(=O)N[C@@H](C(=O)NCCC1CCCN1C)C(C)C)CO2` (stereo partly specified), the IC50 in the data set with HUVEC was determined as 600 pM. For the same compound, the Activity in data set [2] came to 4.5%.

For `CO[C@H]1[C@@H]([C@@]2(C)O[C@@H]2CC=C(C)C)[C@]2(CC[C@H]1OC(=O)NC(=O)CCl)CO2`, it took 250 pM to reach half-maximal inhibition in the data set with HUVEC (IC50). Besides, the Activity in data set [2] came to 4%.

With `CO[C@H]1[C@@H]([C@@]2(C)O[C@@H]2CC=C(C)C)[C@]2(CC[C@H]1OC(=O)N[C@@H](C(=O)NN1CCOCC1)C(C)C)CO2`, in the data set with HUVEC, it took 1700 pM to reach half-maximal inhibition (IC50). Also, the Activity in data set [2] turned out to be 5.2%.

As for `CO[C@H]1[C@@H]([C@@]2(C)O[C@@H]2CC=C(C)C)[C@]2(CC[C@H]1OC(=O)N[C@@H](C(N)=O)C(C)C)CO2`, the concentration for half-maximal inhibition (IC50) in data set [1] was determined as 46 pM; in the data set with HUVEC, 95 pM. In addition, the Activity entry in the data set with Rattus norvegicus [3] is “Non-toxic”; in the data set on Rattus norvegicus [4] it was “Non-toxic”; in data set [2], 2.8%.

In the case of `CO[C@H]1[C@@H]([C@@]2(C)O[C@@H]2CC=C(C)C)[C@]2(CC[C@H]1OC(=O)N[C@@H](C(=O)NCCN1CCCC1)C(C)C)CO2`, the half-maximal inhibitory concentration (IC50) in the data set with HUVEC is 600 pM. Further, in data set [2], the Activity worked out at 2.6%.

`CO[C@H]1C([C@@]2(C)O[C@@H]2CC=C(C)C)[C@]2(CC[C@H]1OC(=O)NCCC[N+](C)(C)C)CO2` (single isomer, unassigned) had a 50% inhibitory concentration (IC50) with HUVEC above 100000 pM. Moreover, the Activity in data set [2] worked out at 5.4%.

In the case of `CO[C@H]1C([C@@]2(C)O[C@@H]2CC=C(C)C)[C@]2(CC[C@H]1OC(=O)NC(C)(C)C)CO2` (single isomer, unassigned), 1100 pM corresponded to half-maximal inhibition in the data set with HUVEC (IC50).

With `CO[C@H]1C([C@@]2(C)O[C@@H]2CC=C(C)C)[C@]2(CC[C@H]1OC(=O)N[C@@H](C(=O)Nc1cccc(C(=O)O)c1)C(C)C)CO2` (single isomer, unassigned), 15000 pM corresponded to half-maximal inhibition in the data set on HUVEC (IC50). Besides, in data set [2], the Activity is 4.3%.

In the data set on HUVEC, `CO[C@H]1C([C@@]2(C)O[C@@H]2CC=C(C)C)[C@]2(CC[C@H]1OC(=O)NCc1ccc(C(=O)O)cc1)CO2` (single isomer, unassigned) returned a half-inhibitory concentration (IC50) of 700 pM. Moreover, the Activity in data set [2] was determined as 3.5%.

In the data set on HUVEC, `CO[C@H]1C([C@@]2(C)O[C@@H]2CC=C(C)C)[C@]2(CC[C@H]1OC(=O)NC(C)(C)C(N)=O)CO2` (single isomer, unassigned) displayed a half-maximal inhibitory concentration (IC50) of 1700 pM. Besides, the Activity in data set [2] was 24%.

The compound `CO[C@H]1C([C@@]2(C)O[C@@H]2CC=C(C)C)[C@]2(CC[C@H]1OC(=O)NC1(C(N)=O)CCCC1)CO2` (single isomer, unassigned) registered a 50% inhibitory concentration (IC50) in the data set with HUVEC of 700 pM. The Activity in data set [2] was determined as 13%.

In turn, `CO[C@H]1C([C@@]2(C)O[C@@H]2CC=C(C)C)[C@]2(CC[C@H]1OC(=O)NN1CCOCC1)CO2` (single isomer, unassigned) returned a concentration for half-maximal inhibition (IC50) in the data set on HUVEC of 700 pM. Besides, in data set [2], the Activity worked out at 5.7%.

The compound `CO[C@H]1C([C@@]2(C)O[C@@H]2CC=C(C)C)[C@]2(CC[C@H]1OC(=O)NCCC1CCC[N+]1(C)C)CO2` (single isomer, unassigned) displayed an IC50 in the data set on HUVEC above 100000 pM. Also, the Activity in data set [2] turned out to be 6.3%.

In the case of `COC(=O)[C@H](NC(=O)O[C@@H]1CC[C@]2(CO2)C([C@@]2(C)O[C@@H]2CC=C(C)C)[C@@H]1OC)c1ccccc1` (single isomer, unassigned), the half-inhibitory concentration (IC50) worked out at 35 pM in data set [1] and 36 pM in the data set with HUVEC.

In turn, `CO[C@H]1C([C@@]2(C)O[C@@H]2CC=C(C)C)[C@]2(CC[C@H]1OC(=O)NCCN1CCCC1)CO2` (single isomer, unassigned) yielded an IC50 in the data set with HUVEC of 100 pM. Also, in data set [2], the Activity was 3.5%.

In the data set on HUVEC, `CO[C@H]1C([C@@]2(C)O[C@@H]2CC=C(C)C)[C@]2(CC[C@H]1OC(=O)NC(C)C)CO2` (single isomer, unassigned) registered an IC50 of 60 pM. In data set [2], the Activity was found to be 3%.

Turning to `COC(=O)[C@H](NC(=O)O[C@@H]1CC[C@]2(CO2)C([C@@]2(C)O[C@@H]2CC=C(C)C)[C@@H]1OC)C(C)C` (single isomer, unassigned), the IC50 in data set [1] worked out at 48 pM; in the data set with HUVEC, 40 pM.

In the data set with HUVEC, `CO[C@H]1C([C@@]2(C)O[C@@H]2CC=C(C)C)[C@]2(CC[C@H]1OC(=O)NCCC1CCCN1C)CO2` (single isomer, unassigned) returned an IC50 of 200 pM. The Activity in data set [2] stood at 5.4%.

`COC(=O)[C@@H](CC(C)C)NC(=O)O[C@@H]1CC[C@]2(CO2)C([C@@]2(C)O[C@@H]2CC=C(C)C)[C@@H]1OC` (single isomer, unassigned): the IC50 in data set [1] was found to be 118 pM; with HUVEC it was 38 pM. For the same compound, the Activity result in the data set on Rattus norvegicus [3] and with Rattus norvegicus [4] was “Toxic” throughout.

`CO[C@H]1C([C@@]2(C)O[C@@H]2CC=C(C)C)[C@]2(CC[C@H]1OC(=O)N1CCC(C(=O)O)CC1)CO2` (single isomer, unassigned) displayed an IC50 in the data set on HUVEC of 1300 pM. Moreover, the Activity in data set [2] came out at 8.3%.
